Assay results from ChEMBL document CHEMBL3352720, “Novel alkylphospholipid-DTC hybrids as promising agents against endocrine related cancers acting via modulation of Akt-pathway” (Eur J Med Chem, 2014).
Calls of active or inactive are those of the source. The calls are words filed in the database; no cut-off is given here.

Legend:
MCF7 [1] = test: Down-regulation of Bcl-2 mRNA expression in human MCF7 cells at 2 to 10 uM incubated for 24 hrs by quantitative real time PCR method; format: functional, cell-based
Summary of the method: (§1)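 MCF-7 cells in DMEM/10% FBS were treated for 24 h at the indicated concentrations, then harvested, and mRNA levels were determined by qPCR.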

MCF7 [2] = test: Induction of cell cycle arrest in human MCF7 cells assessed as accumulation at sub-diploid phase at 7 uM incubated for 24 hrs by propidium iodide staining based FACS assay (reference value: 7.26%); format: functional
MCF7 [3] = test: Induction of mitochondrial membrane potential loss in human MCF7 cells assessed as increase in JC1 dye monomer green fluorescence at 7 uM incubated for 24 hrs by JC1 dye based flow cytometry (reference value: 1.78%); format: functional
MDA-MB-231 [4] = test: Antiproliferative activity against human MDA-MB-231 cells assessed as inhibition of cell proliferation incubated for 18 hrs followed by MTT addition for 4 hrs by MTT assay; format: functional, cell-based
Summary of the method: (§2)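 MTT assay. Cells were grown in DMEM with 10% FBS at 37 °C, 5% CO2, 90% relative humidity. 1 × 10⁴ cells per well were seeded and held 24 h, then exposed to compounds diluted in culture medium for 18 h. MTT (5 mg/mL stock) was added for a further 4 h.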

MCF7 [5] = test: Induction of apoptosis in human MCF7 cells assessed as late apoptotic cells level at 7 uM incubated for 24 hrs by annexin-V and propidium iodide staining based flow cytometry (reference value: 1.85%); format: functional
MCF7 [6] = test: Potency index, ratio of IC50 for miltefosine to IC50 for test compound against human MCF7 cells by MTT assay; format: functional
[7] = Antiproliferative activity against human DU145 cells assessed as inhibition of cell proliferation incubated for 18 hrs followed by MTT addition for 4 hrs by MTT assay; format: functional, cell-based; details: DU-145; summary of the method: as §2
MCF7 [8] = test: Induction of apoptosis in human MCF7 cells assessed as necrotic cells level at 7 uM incubated for 24 hrs by annexin-V and propidium iodide staining based flow cytometry (reference value: 2.15%); format: functional
MCF7 [9] = test: Down-regulation of cyclin A1 mRNA expression in human MCF7 cells at 2 to 10 uM incubated for 24 hrs by quantitative real time PCR method; format: functional, cell-based; summary of the method: as §1
MCF7 [10] = test: Induction of apoptosis in human MCF7 cells assessed as viable cells level at 7 uM incubated for 24 hrs by annexin-V and propidium iodide staining based flow cytometry (reference value: 89.58%); format: functional
MCF7 [11] = test: Induction of cell cycle arrest in human MCF7 cells assessed as accumulation at G2/M phase at 7 uM incubated for 24 hrs by propidium iodide staining based FACS assay (reference value: 1.47%); format: functional
MCF7 [12] = test: Induction of apoptosis in human MCF7 cells assessed as early apoptotic cells level at 7 uM incubated for 24 hrs by annexin-V and propidium iodide staining based flow cytometry (reference value: 6.42%); format: functional
MCF7 [13] = test: Induction of cell cycle arrest in human MCF7 cells assessed as accumulation at S phase at 7 uM incubated for 24 hrs by propidium iodide staining based FACS assay (reference value: 45.21%); format: functional
MCF7 [14] = test: Induction of cell cycle arrest in human MCF7 cells assessed as accumulation at G0/G1 phase at 7 uM incubated for 24 hrs by propidium iodide staining based FACS assay (reference value: 53.32%); format: functional
MDA-MB-231 [15] = test: Inhibition of AKT Ser473 phosphorylation in human MDA-MB-231 cells at 2 uM incubated for 24 hrs by Western blotting method; format: cell-based
Summary of the method: (§3)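 After 24 h treatment, cells were washed in ice-cold PBS and lysed in RIPA buffer. Protein was measured by Bradford, equal amounts run on SDS-PAGE and transferred to PVDF. Blots were probed for p-Akt (Ser473) and total Akt, then 1 h with 1:5000 HRP anti-mouse IgG, with chemiluminescent detection. Densitometry was quantified against untreated control.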

MCF7 [16] = test: Antiproliferative activity against human MCF7 cells assessed as inhibition of cell proliferation incubated for 18 hrs followed by MTT addition for 4 hrs by MTT assay; format: functional, cell-based; summary of the method: as §2
HEK293 = test: Antiproliferative activity against HEK293 cells assessed as inhibition of cell proliferation incubated for 18 hrs followed by MTT addition for 4 hrs by MTT assay; format: cell-based; details: Homo sapiens; summary of the method: as §2
MCF7 [17] = test: Down-regulation of cyclin A2 mRNA expression in human MCF7 cells at 2 to 10 uM incubated for 24 hrs by quantitative real time PCR method; format: functional, cell-based; summary of the method: as §1
DU-145 [18] = test: Induction of cell cycle arrest in human DU145 cells assessed as accumulation at S phase at 10 uM incubated for 24 hrs by propidium iodide staining based FACS assay (reference value: 39.44%); format: functional
DU-145 [19] = test: Induction of apoptosis in human DU145 cells assessed as necrotic cells level at 5 uM incubated for 24 hrs by annexin-V and propidium iodide staining based flow cytometry (reference value: 1.33%); format: functional
DU-145 [20] = test: Induction of mitochondrial membrane potential loss in human DU145 cells assessed as increase in JC1 dye monomer green fluorescence at 10 uM incubated for 24 hrs by JC1 dye based flow cytometry (reference value: 2.81%); format: functional
DU-145 [21] = test: Increase in Bax protein expression in human DU145 cells at 5 to 15 uM incubated for 24 hrs by Western blotting method; format: functional, cell-based
Summary of the method: (§4)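 DU-145 cells were exposed for 24 h and lysed in RIPA buffer. Protein was quantified by Bradford, and equal amounts were run on SDS-PAGE, transferred to PVDF and immunoblotted, with chemiluminescent detection. Bax/Bcl-2 ratio was taken from 3 densitometric scans as mean SE versus control.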

DU-145 [22] = test: Induction of apoptosis in human DU145 cells assessed as viable cells level at 5 uM incubated for 24 hrs by annexin-V and propidium iodide staining based flow cytometry (reference value: 93.65%); format: functional
DU-145 [23] = test: Induction of cell cycle arrest in human DU145 cells assessed as accumulation at G2/M phase at 5 uM incubated for 24 hrs by propidium iodide staining based FACS assay (reference value: 6.90%); format: functional
DU-145 [24] = test: Induction of apoptosis in human DU145 cells assessed as late apoptotic cells level at 5 uM incubated for 24 hrs by annexin-V and propidium iodide staining based flow cytometry (reference value: 2.96%); format: functional
DU-145 [25] = test: Induction of apoptosis in human DU145 cells assessed as viable cells level at 15 uM incubated for 24 hrs by annexin-V and propidium iodide staining based flow cytometry (reference value: 93.65%); format: functional
DU-145 [26] = test: Induction of apoptosis in human DU145 cells assessed as late apoptotic cells level at 10 uM incubated for 24 hrs by annexin-V and propidium iodide staining based flow cytometry (reference value: 2.96%); format: functional
DU-145 [27] = test: Induction of cell cycle arrest in human DU145 cells assessed as accumulation at S phase at 15 uM incubated for 24 hrs by propidium iodide staining based FACS assay (reference value: 39.44%); format: functional
DU-145 [28] = test: Induction of apoptosis in human DU145 cells assessed as late apoptotic cells level at 15 uM incubated for 24 hrs by annexin-V and propidium iodide staining based flow cytometry (reference value: 2.96%); format: functional
DU-145 [29] = test: Induction of apoptosis in human DU145 cells assessed as early apoptotic cells level at 15 uM incubated for 24 hrs by annexin-V and propidium iodide staining based flow cytometry (reference value: 2.06%); format: functional
DU-145 [30] = test: Inhibition of AKT Ser473 phosphorylation in human DU145 cells at 15 uM incubated for 24 hrs by Western blotting method; format: cell-based; summary of the method: as §3
DU-145 [31] = test: Induction of cell cycle arrest in human DU145 cells assessed as accumulation at G0/G1 phase at 5 uM incubated for 24 hrs by propidium iodide staining based FACS assay (reference value: 53.66%); format: functional
DU-145 [32] = test: Induction of mitochondrial membrane potential loss in human DU145 cells assessed as increase in JC1 dye monomer green fluorescence at 5 uM incubated for 24 hrs by JC1 dye based flow cytometry (reference value: 2.81%); format: functional
[33] = Antiproliferative activity against human PC3 cells assessed as inhibition of cell proliferation incubated for 18 hrs followed by MTT addition for 4 hrs by MTT assay; format: functional, cell-based; details: PC-3; summary of the method: as §2
[34] = Reduction in Bcl-2 protein expression in human DU145 cells at 5 to 15 uM incubated for 24 hrs by Western blotting method; format: functional, cell-based; details: DU-145
DU-145 [35] = test: Induction of cell cycle arrest in human DU145 cells assessed as accumulation at G2/M phase at 15 uM incubated for 24 hrs by propidium iodide staining based FACS assay (reference value: 6.90%); format: functional
DU-145 [36] = test: Induction of cell cycle arrest in human DU145 cells assessed as accumulation at G2/M phase at 10 uM incubated for 24 hrs by propidium iodide staining based FACS assay (reference value: 6.90%); format: functional
DU-145 [37] = test: Increase in Bax/Bcl-2 expression ratio in human DU145 cells at 15 uM incubated for 24 hrs by Western blotting method; format: functional, cell-based; summary of the method: as §4
DU-145 [38] = test: Induction of apoptosis in human DU145 cells assessed as necrotic cells level at 15 uM incubated for 24 hrs by annexin-V and propidium iodide staining based flow cytometry (reference value: 1.33%); format: functional
DU-145 [39] = test: Induction of mitochondrial membrane potential loss in human DU145 cells assessed as increase in JC1 dye monomer green fluorescence incubated for 24 hrs by JC1 dye based flow cytometry; format: functional, cell-based
DU-145 [40] = test: Induction of cell cycle arrest in human DU145 cells assessed as accumulation at G0/G1 phase at 15 uM incubated for 24 hrs by propidium iodide staining based FACS assay (reference value: 53.66%); format: functional
DU-145 [41] = test: Induction of apoptosis in human DU145 cells assessed as early apoptotic cells level at 10 uM incubated for 24 hrs by annexin-V and propidium iodide staining based flow cytometry (reference value: 2.06%); format: functional
DU-145 [42] = test: Induction of apoptosis in human DU145 cells assessed as viable cells level at 10 uM incubated for 24 hrs by annexin-V and propidium iodide staining based flow cytometry (reference value: 93.65%); format: functional
DU-145 [43] = test: Induction of cell cycle arrest in human DU145 cells assessed as accumulation at G0/G1 phase at 10 uM incubated for 24 hrs by propidium iodide staining based FACS assay (reference value: 53.66%); format: functional
DU-145 [44] = test: Induction of mitochondrial membrane potential loss in human DU145 cells assessed as increase in JC1 dye monomer green fluorescence at 15 uM incubated for 24 hrs by JC1 dye based flow cytometry (reference value: 2.81%); format: functional
DU-145 [45] = test: Induction of cell cycle arrest in human DU145 cells assessed as accumulation at S phase at 5 uM incubated for 24 hrs by propidium iodide staining based FACS assay (reference value: 39.44%); format: functional
DU-145 [46] = test: Induction of apoptosis in human DU145 cells assessed as early apoptotic cells level at 5 uM incubated for 24 hrs by annexin-V and propidium iodide staining based flow cytometry (reference value: 2.06%); format: functional
DU-145 [47] = test: Potency index, ratio of IC50 for miltefosine to IC50 for test compound against human DU145 cells by MTT assay; format: functional
DU-145 [48] = test: Induction of apoptosis in human DU145 cells assessed as necrotic cells level at 10 uM incubated for 24 hrs by annexin-V and propidium iodide staining based flow cytometry (reference value: 1.33%); format: functional

Compound: CCCCCCCCCCOP(=O)(O)OCCSC(=S)N1CCCCC1
- Activity (MCF7 [1]): Active
- Activity (MCF7 [2]): 23.81%
- Activity (MCF7 [3]): 44.62%
- IC50 (MDA-MB-231 [4]): 24.6 µM
- Activity (MCF7 [5]): 12.76%
- Ratio IC50 (MCF7 [6]): 5
- IC50 [7]: 29.3 µM
- Activity (MCF7 [8]): 2.15%
- Activity (MCF7 [9]): Active
- Activity (MCF7 [10]): 43.43%
- Activity (MCF7 [11]): 0%
- Activity (MCF7 [12]): 41.66%
- Activity (MCF7 [13]): 39.01%
- Activity (MCF7 [14]): 60.99%
- inhibition (MDA-MB-231 [15]): Active
- IC50 (MCF7 [16]): 7.24 µM
- IC50 (HEK293): 70.7 µM
- Activity (MCF7 [17]): Active

Compound: CCCCCCCCCCCCCCCCOP(=O)(O)OCCSC(=S)N1CCCCC1
- Activity (DU-145 [18]): 32.94%
- Activity (DU-145 [19]): 1.64%
- Activity (DU-145 [20]): 30.84%
- Activity (DU-145 [21]): Active
- Activity (DU-145 [22]): 86.45%
- IC50 (MDA-MB-231 [4]): 100 µM
- Activity (DU-145 [23]): 5.65%
- Activity (DU-145 [24]): 2.91%
- IC50 [7]: 14.7 µM
- Activity (DU-145 [25]): 78.81%
- Activity (DU-145 [26]): 4.52%
- Activity (DU-145 [27]): 27.27%
- Activity (DU-145 [28]): 6.33%
- Activity (DU-145 [29]): 12.65%
- inhibition (DU-145 [30]): Active
- Activity (DU-145 [31]): 59.09%
- Activity (DU-145 [32]): 3.68%
- IC50 [33]: 34.3 µM
- Activity [34]: Active
- Activity (DU-145 [35]): 5.6%
- Activity (DU-145 [36]): 5.92%
- Activity (DU-145 [37]): Active
- Activity (DU-145 [38]): 2.21%
- Activity (DU-145 [39]): Dose-dependent effect
- Activity (DU-145 [40]): 67.13%
- Activity (DU-145 [41]): 11.06%
- Activity (DU-145 [42]): 83.02%
- Activity (DU-145 [43]): 61.15%
- Activity (DU-145 [44]): 9.29%
- IC50 (MCF7 [16]): 29 µM
- IC50 (HEK293): > 100 µM
- Activity (DU-145 [45]): 35.26%
- Activity (DU-145 [46]): 9%
- Ratio IC50 (DU-145 [47]): 2
- Activity (DU-145 [48]): 1.4%
